Data on two compounds can be found in ChEMBL document CHEMBL4052588, “Design of a Biased Potent Small Molecule Inhibitor of the Bromodomain and PHD Finger-Containing (BRPF) Proteins Suitable for Cellular and in Vivo Studies” (J Med Chem, 2017).

pIC50, pKd: −log10 of the molar value. Bounds are passed on as bounds.

A word on the GI50: it is the concentration giving 50% growth inhibition. One may read the Papp A→B as the apparent permeability from the apical to the basolateral side of a cell layer. For orientation: pKd means −log10 of the Kd, conventionally taken in molar units. The low end stands for a large Kd, the high end for a small Kd. What is called pIC50 is −log10 of the IC50, conventionally taken in molar units. A high value points to a low IC50. Broadly, the Cmax is the maximum level reached in the sampled fluid or tissue.

One data set has as its system HepG2. As to the kind of experiment: Growth inhibition of human HepG2 cells after 72 hrs. The format is functional. The following applies: HepG2, 72 h.
For the next data set, the system named is HCC1187. As to the kind of experiment: Growth inhibition of human HCC1187 cells after 72 hrs. The format is functional. As to conditions: HCC1187, 72 h.
Data set [1] can be described thus: Apparent permeability across apical side to basolateral side in human Caco2 cells at 10 uM after 2 hrs by LC-MS/MS analysis. The data set is classed as ADME, cell-based. The following applies: Caco-2. On the technique in general: Caco-2 monolayers are a common model of the intestinal barrier.
In the next data set the test system is COLO 205. Description: Growth inhibition of human COLO205 cells after 72 hrs. The following applies: COLO 205, 72 h. The data set is classed as functional.
A further data set concerns SW-620. Description: Growth inhibition of human SW620 cells after 72 hrs. The data set is classed as functional. The following applies: SW-620, 72 h.
In data set [2] the target is T1, Bromodomain-containing protein 9 (Homo sapiens, UniProt Q9H8M2).
T1 sequence (Q9H8M2 whole entry): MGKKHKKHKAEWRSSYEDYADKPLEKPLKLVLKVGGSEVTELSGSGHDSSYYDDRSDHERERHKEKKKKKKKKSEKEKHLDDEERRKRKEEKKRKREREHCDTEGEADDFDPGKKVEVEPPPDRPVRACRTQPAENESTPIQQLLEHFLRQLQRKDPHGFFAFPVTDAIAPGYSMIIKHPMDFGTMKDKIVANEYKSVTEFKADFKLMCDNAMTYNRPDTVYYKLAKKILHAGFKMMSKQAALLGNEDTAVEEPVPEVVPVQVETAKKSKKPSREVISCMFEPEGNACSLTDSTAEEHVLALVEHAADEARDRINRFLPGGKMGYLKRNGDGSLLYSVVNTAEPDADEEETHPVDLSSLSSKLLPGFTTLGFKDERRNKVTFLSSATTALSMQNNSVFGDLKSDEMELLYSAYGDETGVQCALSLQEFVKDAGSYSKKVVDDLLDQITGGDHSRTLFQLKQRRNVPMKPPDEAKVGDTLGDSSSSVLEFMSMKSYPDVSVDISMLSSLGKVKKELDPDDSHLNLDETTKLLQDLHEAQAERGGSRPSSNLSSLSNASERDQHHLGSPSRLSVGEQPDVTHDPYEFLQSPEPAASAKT
Description: Binding affinity to human BRD9 by isothermal titration calorimetry. (In ITC the heat of successive injections is recorded.)

The next data set relates to RKO. As to the kind of experiment: Growth inhibition of human RKO cells after 72 hrs. The format is functional.
For the next data set, the system named is LS180. As to the kind of experiment: Growth inhibition of human LS180 cells after 72 hrs. The format is functional. As to conditions: LS180, 72 h.
Data set [3] concerns the target T2, Bromodomain and PHD finger-containing protein 3 (Homo sapiens, UniProt Q9ULD4).
T2 sequence (Q9ULD4 whole entry): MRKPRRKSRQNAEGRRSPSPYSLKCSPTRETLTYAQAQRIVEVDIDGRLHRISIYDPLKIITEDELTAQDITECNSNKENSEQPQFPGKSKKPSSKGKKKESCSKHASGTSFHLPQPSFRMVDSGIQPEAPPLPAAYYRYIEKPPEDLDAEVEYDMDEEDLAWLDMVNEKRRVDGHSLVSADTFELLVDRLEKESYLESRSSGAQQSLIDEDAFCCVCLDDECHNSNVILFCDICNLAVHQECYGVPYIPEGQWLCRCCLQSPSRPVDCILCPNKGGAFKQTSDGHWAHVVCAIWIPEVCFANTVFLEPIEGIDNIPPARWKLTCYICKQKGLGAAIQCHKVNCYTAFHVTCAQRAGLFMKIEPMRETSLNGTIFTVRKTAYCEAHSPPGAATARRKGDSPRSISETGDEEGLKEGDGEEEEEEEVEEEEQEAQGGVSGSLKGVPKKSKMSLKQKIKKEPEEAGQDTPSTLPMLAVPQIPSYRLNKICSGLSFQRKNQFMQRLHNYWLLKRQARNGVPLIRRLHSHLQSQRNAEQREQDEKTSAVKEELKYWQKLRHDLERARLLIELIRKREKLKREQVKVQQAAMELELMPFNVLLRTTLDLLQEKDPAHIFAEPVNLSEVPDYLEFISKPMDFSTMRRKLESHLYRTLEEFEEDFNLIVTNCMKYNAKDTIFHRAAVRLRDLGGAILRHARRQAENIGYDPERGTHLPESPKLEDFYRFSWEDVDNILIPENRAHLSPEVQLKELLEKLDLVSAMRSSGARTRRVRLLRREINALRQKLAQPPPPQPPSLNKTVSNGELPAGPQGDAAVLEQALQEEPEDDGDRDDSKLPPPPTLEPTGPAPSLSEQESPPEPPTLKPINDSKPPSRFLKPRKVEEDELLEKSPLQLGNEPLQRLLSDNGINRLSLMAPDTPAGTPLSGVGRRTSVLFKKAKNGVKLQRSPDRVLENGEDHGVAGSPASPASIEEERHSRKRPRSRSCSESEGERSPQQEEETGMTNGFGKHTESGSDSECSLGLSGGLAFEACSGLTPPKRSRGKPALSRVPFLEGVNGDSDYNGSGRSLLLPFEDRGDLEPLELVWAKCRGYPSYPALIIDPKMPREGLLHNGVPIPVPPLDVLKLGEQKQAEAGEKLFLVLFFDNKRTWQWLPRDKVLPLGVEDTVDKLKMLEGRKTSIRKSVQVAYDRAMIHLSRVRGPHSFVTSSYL
Description: Inhibition of human His tagged BRPF3 incubated for 30 mins followed by addition of biotinylated peptide and further incubation for 30 mins measured by AlphaScreen assay. In a few lines: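 AlphaScreen biochemical readout of bromodomain inhibition, giving an IC50. Compound series were made by serial dilution of a 100 mM DMSO stock. […] Differences under 2-fold are treated as not significant.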

Data set [4] is described as follows: Cmax in CD-1 mouse blood at 3 mg/kg, po. The format is ADME, organism-based. On the set-up: dose 3 mg/kg, route oral. As to conditions: whole blood. In a few lines:
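Female CD-1 mice (n = 3), single dosing: intravenous 1.0 mg/kg, or oral 3.0 mg/kg given as a suspension. Blood levels were followed over time to derive clearance, volume of distribution, elimination half-life, Cmax, Tmax, AUC0−∞, oral bioavailability and fraction absorbed.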

The next data set concerns OCI-AML2. Description: Growth inhibition of human OCI-AML2 cells after 72 hrs. The format is functional. As to conditions: OCI-AML2, 72 h.
Data set [5] addresses T3, Chromatin remodeling regulator CECR2 (Homo sapiens, UniProt Q9BXF3). Description: Inhibition of human CECR2 expressed in Escherichia coli BL21 after 1 hr by BROMOscan assay.
In data set [6] the target is T3, Chromatin remodeling regulator CECR2. Description: Inhibition of human His tagged CECR2 incubated for 30 mins followed by addition of biotinylated peptide and further incubation for 30 mins measured by AlphaScreen assay. (In general: Bead proximity is the source of the signal in Alpha formats.)
Data set [7] concerns the target Histone acetyltransferase KAT2B (Homo sapiens, UniProt Q92831). Description: Inhibition of human PCAF expressed in Escherichia coli BL21 after 1 hr by BROMOscan assay.

T3 sequence (Q9BXF3 whole entry): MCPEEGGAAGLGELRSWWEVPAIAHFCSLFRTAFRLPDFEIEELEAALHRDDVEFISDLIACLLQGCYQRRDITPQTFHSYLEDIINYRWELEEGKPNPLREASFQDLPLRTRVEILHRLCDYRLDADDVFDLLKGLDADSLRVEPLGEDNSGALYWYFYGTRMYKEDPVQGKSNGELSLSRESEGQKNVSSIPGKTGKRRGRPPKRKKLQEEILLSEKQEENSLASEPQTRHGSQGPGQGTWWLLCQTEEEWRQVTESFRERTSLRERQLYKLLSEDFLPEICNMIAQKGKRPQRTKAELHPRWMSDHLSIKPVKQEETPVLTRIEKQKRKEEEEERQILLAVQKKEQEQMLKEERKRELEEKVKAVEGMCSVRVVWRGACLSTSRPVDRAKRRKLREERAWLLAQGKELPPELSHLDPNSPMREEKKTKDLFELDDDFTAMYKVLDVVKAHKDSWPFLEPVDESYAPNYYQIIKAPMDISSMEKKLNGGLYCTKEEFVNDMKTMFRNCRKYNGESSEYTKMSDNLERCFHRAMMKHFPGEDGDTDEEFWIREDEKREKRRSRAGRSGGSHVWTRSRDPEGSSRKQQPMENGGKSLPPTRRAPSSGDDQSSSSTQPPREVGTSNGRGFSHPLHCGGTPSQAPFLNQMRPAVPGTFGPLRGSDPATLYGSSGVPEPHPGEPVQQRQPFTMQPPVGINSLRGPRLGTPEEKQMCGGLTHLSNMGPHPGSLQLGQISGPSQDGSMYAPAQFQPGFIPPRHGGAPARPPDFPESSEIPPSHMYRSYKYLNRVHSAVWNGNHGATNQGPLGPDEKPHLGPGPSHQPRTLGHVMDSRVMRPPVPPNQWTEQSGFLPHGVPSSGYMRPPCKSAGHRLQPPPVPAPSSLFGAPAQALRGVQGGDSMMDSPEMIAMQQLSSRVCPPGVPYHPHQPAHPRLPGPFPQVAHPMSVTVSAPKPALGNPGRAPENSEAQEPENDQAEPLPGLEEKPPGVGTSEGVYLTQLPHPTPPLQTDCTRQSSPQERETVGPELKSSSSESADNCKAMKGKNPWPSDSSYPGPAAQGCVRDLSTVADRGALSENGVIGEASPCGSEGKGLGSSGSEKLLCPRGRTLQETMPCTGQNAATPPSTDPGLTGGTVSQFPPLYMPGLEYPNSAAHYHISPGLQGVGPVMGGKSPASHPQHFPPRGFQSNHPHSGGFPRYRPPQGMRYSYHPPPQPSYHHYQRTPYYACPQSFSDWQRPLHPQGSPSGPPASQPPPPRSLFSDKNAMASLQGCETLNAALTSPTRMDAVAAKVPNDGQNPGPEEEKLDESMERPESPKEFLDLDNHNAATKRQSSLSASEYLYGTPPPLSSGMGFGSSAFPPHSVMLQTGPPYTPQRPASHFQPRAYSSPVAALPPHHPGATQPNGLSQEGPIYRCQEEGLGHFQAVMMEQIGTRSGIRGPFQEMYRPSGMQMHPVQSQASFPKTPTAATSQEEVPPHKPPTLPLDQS
Sequence of Histone acetyltransferase KAT2B (Q92831 whole entry): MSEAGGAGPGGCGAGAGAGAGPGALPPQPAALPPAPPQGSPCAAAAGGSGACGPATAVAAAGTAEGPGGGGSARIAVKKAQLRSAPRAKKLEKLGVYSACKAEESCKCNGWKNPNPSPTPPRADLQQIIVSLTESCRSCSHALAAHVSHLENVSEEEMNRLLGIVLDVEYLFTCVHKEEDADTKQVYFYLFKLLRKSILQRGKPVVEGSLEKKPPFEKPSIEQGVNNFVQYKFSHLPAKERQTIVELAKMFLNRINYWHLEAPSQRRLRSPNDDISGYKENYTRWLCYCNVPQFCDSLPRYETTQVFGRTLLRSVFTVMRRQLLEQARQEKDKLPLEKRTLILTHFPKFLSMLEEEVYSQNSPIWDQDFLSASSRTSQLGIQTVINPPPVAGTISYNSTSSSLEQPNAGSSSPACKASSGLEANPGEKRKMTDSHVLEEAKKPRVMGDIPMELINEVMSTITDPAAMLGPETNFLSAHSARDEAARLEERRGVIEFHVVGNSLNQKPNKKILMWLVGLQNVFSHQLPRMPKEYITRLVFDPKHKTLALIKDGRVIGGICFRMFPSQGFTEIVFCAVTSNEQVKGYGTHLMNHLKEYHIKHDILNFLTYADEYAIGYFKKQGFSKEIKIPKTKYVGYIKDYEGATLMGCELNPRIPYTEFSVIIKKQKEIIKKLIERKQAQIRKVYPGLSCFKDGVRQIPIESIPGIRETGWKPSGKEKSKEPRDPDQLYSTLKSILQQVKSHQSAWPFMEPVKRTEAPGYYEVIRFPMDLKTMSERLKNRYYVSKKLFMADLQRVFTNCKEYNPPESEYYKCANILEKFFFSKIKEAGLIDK

For the compound `Cc1cc2cc(NS(=O)(=O)c3ccc(C#N)cc3)ccc2n(C)c1=O`, the GI50 in the data set with HepG2, with HCC1187, with COLO 205, in the data set with SW-620, in the data set on RKO and in the data set on LS180 was 1000 to 10000 nM throughout. In the data set with OCI-AML2, this compound returned a GI50 of 1300 nM. Moreover, the apical-to-basolateral permeability (Papp A→B) at 2 h, 10 µM in [1] came to 10 ×10⁻⁶ cm/s. The compound also had a negative-log Kd (pKd) in [2] of 5.95. The same compound showed a negative-log IC50 (pIC50) in data set [3] of 5.70. In [4], this compound came in with a Cmax of 4 µM.
In the case of `CCc1cc2cc(NS(=O)(=O)c3ccc(C#N)cc3)ccc2n(CC)c1=O`, the results for the negative-log IC50 (pIC50) in data set [5], in [6] and in data set [7] were under 4.00, under 4.70 and under 4.00, respectively.
